In brackets after ≈: the same amount, converted by molar mass.
How the values were obtained:
Assay type in all cases: functional
[1] = tested on: Cryptococcus neoformans; test: Antifungal activity against Cryptococcus neoformans ATCC 32264 assessed as growth inhibition at 31.25 ug/ml after 48 hrs by broth microdilution method; settings: ATCC 32264, 48 h
In short: (§1)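 CLSI M27-A3 broth microdilution in RPMI-1640. Compound stocks were made in DMSO (final at most 1%) and tested at final levels of 250 to 0.98. Inoculum was 1–5 × 10^3 CFU/mL, incubated 48 h at 30 °C in a moist, dark chamber. Growth and sterility control wells were included.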

[2] = tested on: Cryptococcus neoformans; test: Antifungal activity against Cryptococcus neoformans IM 972751 clinical isolate after 48 hrs by broth microdilution method; settings: IM 972751, 48 h
In short: (§2)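 Clinical isolates from the Malbrán Institute were grown on Sabouraud-chloramphenicol agar for 48 h at 30 °C, kept on Sabouraud-dextrose agar and subcultured every 15 days. M27-A3 RPMI-1640 microdilution used 1–5 × 10^3 CFU/mL, 48 h at 30 °C, OD405 read, triplicate. Endpoints MIC100, MIC80 and MIC50 were taken from % inhibition dose-response curves.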

[3] = tested on: Cryptococcus neoformans; test: Antifungal activity against Cryptococcus neoformans ATCC 32264 assessed as growth inhibition at 7.81 ug/ml after 48 hrs by broth microdilution method; settings: ATCC 32264, 48 h; in short: as §1
[4] = tested on: Cryptococcus neoformans; test: Antifungal activity against Cryptococcus neoformans IM 961951 clinical isolate after 48 hrs by broth microdilution method; settings: IM 961951, 48 h; in short: as §2
[5] = tested on: Cryptococcus neoformans; test: Antifungal activity against Cryptococcus neoformans IM 983036 clinical isolate after 48 hrs by broth microdilution method; settings: IM 983036, 48 h; in short: as §2
[6] = tested on: Cryptococcus neoformans; test: Antifungal activity against Cryptococcus neoformans IM 052470 clinical isolate after 48 hrs by broth microdilution method; settings: IM 052470, 48 h
In short: (§3)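 Clinical isolates from the Malbrán Institute were grown on Sabouraud-chloramphenicol agar for 48 h at 30 °C, kept on Sabouraud-dextrose agar and subcultured every 15 days. Endpoints MIC100, MIC80 and MIC50 were taken from % inhibition dose-response curves.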

[7] = tested on: Cryptococcus neoformans; test: Antifungal activity against Cryptococcus neoformans ATCC 32264 assessed as growth inhibition at 15.62 ug/ml after 48 hrs by broth microdilution method; settings: ATCC 32264, 48 h; in short: as §1
[8] = tested on: Cryptococcus neoformans; test: Antifungal activity against Cryptococcus neoformans IM 00319 clinical isolate after 48 hrs by broth microdilution method; settings: IM 00319, 48 h; in short: as §3
[9] = tested on: Candida albicans; test: Antifungal activity against Candida albicans ATCC 10231 assessed as growth inhibition at 15.62 ug/ml after 48 hrs by broth microdilution method; settings: ATCC 10231, 48 h; in short: as §1
[10] = tested on: Candida albicans; test: Antifungal activity against Candida albicans ATCC 10231 assessed as growth inhibition at 31.25 ug/ml after 48 hrs by broth microdilution method; settings: ATCC 10231, 48 h; in short: as §1
[11] = tested on: Cryptococcus neoformans; test: Antifungal activity against Cryptococcus neoformans ATCC 32264 assessed as growth inhibition at 250 ug/ml after 48 hrs by broth microdilution method; settings: ATCC 32264, 48 h; in short: as §1
[12] = tested on: Candida albicans; test: Antifungal activity against Candida albicans ATCC 10231 assessed as growth inhibition at 3.9 ug/ml after 48 hrs by broth microdilution method; settings: ATCC 10231, 48 h; in short: as §1
[13] = tested on: Cryptococcus neoformans; test: Antifungal activity against Cryptococcus neoformans IM 983040 clinical isolate after 48 hrs by broth microdilution method; settings: IM 983040, 48 h; in short: as §2
[14] = tested on: Cryptococcus neoformans; test: Antifungal activity against Cryptococcus neoformans IM 972724 clinical isolate after 48 hrs by broth microdilution method; settings: IM 972724, 48 h; in short: as §2
[15] = tested on: Candida albicans; test: Antifungal activity against Candida albicans ATCC 10231 assessed as growth inhibition at 7.81 ug/ml after 48 hrs by broth microdilution method; settings: ATCC 10231, 48 h; in short: as §1
[16] = tested on: Candida albicans; test: Antifungal activity against Candida albicans ATCC 10231 assessed as growth inhibition at 125 ug/ml after 48 hrs by broth microdilution method; settings: ATCC 10231, 48 h; in short: as §1
[17] = tested on: Cryptococcus neoformans; test: Antifungal activity against Cryptococcus neoformans IM 031631 clinical isolate after 48 hrs by broth microdilution method; settings: IM 031631, 48 h; in short: as §2
[18] = tested on: Cryptococcus neoformans; test: Antifungal activity against Cryptococcus neoformans ATCC 32264 after 48 hrs by broth microdilution method; settings: ATCC 32264, 48 h
[19] = tested on: Cryptococcus neoformans; test: Antifungal activity against Cryptococcus neoformans IM 031706 clinical isolate after 48 hrs by broth microdilution method; settings: IM 031706, 48 h; in short: as §3
[20] = tested on: Cryptococcus neoformans; test: Antifungal activity against Cryptococcus neoformans ATCC 32264 assessed as growth inhibition at 62.5 ug/ml after 48 hrs by broth microdilution method; settings: ATCC 32264, 48 h; in short: as §1
[21] = tested on: Candida albicans; test: Antifungal activity against Candida albicans ATCC 10231 assessed as growth inhibition at 250 ug/ml after 48 hrs by broth microdilution method; settings: ATCC 10231, 48 h; in short: as §1
[22] = tested on: Cryptococcus neoformans; test: Antifungal activity against Cryptococcus neoformans IM 042074 clinical isolate after 48 hrs by broth microdilution method; settings: IM 042074, 48 h; in short: as §2
[23] = tested on: Cryptococcus neoformans; test: Antifungal activity against Cryptococcus neoformans ATCC 32264 assessed as growth inhibition at 125 ug/ml after 48 hrs by broth microdilution method; settings: ATCC 32264, 48 h; in short: as §1
[24] = tested on: Candida albicans; test: Antifungal activity against Candida albicans ATCC 10231 assessed as growth inhibition at 62.5 ug/ml after 48 hrs by broth microdilution method; settings: ATCC 10231, 48 h; in short: as §1
[25] = tested on: Cryptococcus neoformans; test: Antifungal activity against Cryptococcus neoformans ATCC 32264 assessed as growth inhibition at 3.9 ug/ml after 48 hrs by broth microdilution method; settings: ATCC 32264, 48 h; in short: as §1

Compound `Nc1nc(N)c2c(n1)NC(c1sc(Cl)nc1Cl)CC(c1ccc(Cl)cc1)=N2` (stereo not given) has an inhibition at 31.25 µg/mL [1] of 30.5%, an MFC [2] of 62.5 µg/mL (≈ 142 µM) and an MIC50 [2] of 31.2 µg/mL (≈ 70.8 µM). For the same compound, the MIC80 [2] was 31.2 µg/mL (≈ 70.8 µM), the MIC ([2]; read-out: MIC100) was 62.5 µg/mL (≈ 142 µM) and the inhibition at 7.81 µg/mL [3] was 3.56%. The MFC [4] was 62.5 µg/mL (≈ 142 µM), the MIC50 [4] was 7.8 µg/mL (≈ 17.7 µM) and the MIC80 [4] was 15.6 µg/mL (≈ 35.4 µM). The MIC ([4]; read-out: MIC100) was 15.6 µg/mL (≈ 35.4 µM), the MFC [5] was 31.2 µg/mL (≈ 70.8 µM) and the MIC50 [5] was 15.6 µg/mL (≈ 35.4 µM). It also gave an MIC80 [5] of 15.6 µg/mL (≈ 35.4 µM), an MIC ([5]; read-out: MIC100) of 31.2 µg/mL (≈ 70.8 µM) and an MFC [6] of 62.5 µg/mL (≈ 142 µM). For the same compound, the MIC50 [6] was 15.6 µg/mL (≈ 35.4 µM), the MIC80 [6] was 31.2 µg/mL (≈ 70.9 µM) and the MIC ([6]; read-out: MIC100) was 62.5 µg/mL (≈ 142 µM). The inhibition at 15.62 µg/mL [7] was 13.1%, the MFC [8] was 31.2 µg/mL (≈ 70.8 µM) and the MIC50 [8] was 7.8 µg/mL (≈ 17.7 µM). It also gave an MIC80 [8] of 15.6 µg/mL (≈ 35.4 µM), an MIC ([8]; read-out: MIC100) of 15.6 µg/mL (≈ 35.4 µM) and an inhibition at 15.62 µg/mL [9] of 100%. For the same compound, the inhibition at 31.25 µg/mL [10] was 100%, the inhibition at 250 µg/mL [11] was 78.7% and the inhibition at 3.9 µg/mL [12] was 22.2%. It also gave an MFC [13] of 62.5 µg/mL (≈ 142 µM), an MIC50 [13] of 31.2 µg/mL (≈ 70.8 µM) and an MIC80 [13] of 31.2 µg/mL (≈ 70.8 µM). It also gave an MIC ([13]; read-out: MIC100) of 31.2 µg/mL (≈ 70.8 µM), an MFC [14] of 31.2 µg/mL (≈ 70.8 µM) and an MIC50 [14] of 7.8 µg/mL (≈ 17.7 µM). For the same compound, the MIC80 [14] was 15.6 µg/mL (≈ 35.4 µM), the MIC ([14]; read-out: MIC100) was 15.6 µg/mL (≈ 35.4 µM) and the inhibition at 7.81 µg/mL [15] was 48.3%. It also gave an inhibition at 125 µg/mL [16] of 100%, an MFC [17] of 62.5 µg/mL (≈ 142 µM) and an MIC50 [17] of 7.8 µg/mL (≈ 17.7 µM). For the same compound, the MIC80 [17] was 15.6 µg/mL (≈ 35.4 µM), the MIC ([17]; read-out: MIC100) was 31.2 µg/mL (≈ 70.8 µM) and the MFC [18] was 31.2 µg/mL (≈ 70.8 µM). The MIC50 [18] was 7.8 µg/mL (≈ 17.7 µM), the MIC80 [18] was 15.6 µg/mL (≈ 35.4 µM) and the MIC ([18]; read-out: MIC100) was 15.6 µg/mL (≈ 35.4 µM). For the same compound, the MFC [19] was 62.5 µg/mL (≈ 142 µM), the MIC50 [19] was 7.8 µg/mL (≈ 17.7 µM) and the MIC80 [19] was 31.2 µg/mL (≈ 70.8 µM). For the same compound, the MIC ([19]; read-out: MIC100) was 62.5 µg/mL (≈ 142 µM), the inhibition at 62.5 µg/mL [20] was 40.5% and the inhibition at 250 µg/mL [21] was 100%. For the same compound, the MFC [22] was 62.5 µg/mL (≈ 142 µM), the MIC50 [22] was 15.6 µg/mL (≈ 35.4 µM) and the MIC80 [22] was 31.2 µg/mL (≈ 70.8 µM). For the same compound, the MIC ([22]; read-out: MIC100) was 31.2 µg/mL (≈ 70.8 µM), the inhibition at 125 µg/mL [23] was 58.2% and the inhibition at 62.5 µg/mL [24] was 100%. The inhibition at 3.9 µg/mL [25] was 0%.

`Nc1nc(N)c2c(n1)NC(c1sc(Cl)nc1Cl)CC(c1ccc3c(c1)OCO3)=N2` (stereo not given) gave an inhibition at 31.25 µg/mL [1] of 7.07%, an inhibition at 7.81 µg/mL [3] of 3.92% and an inhibition at 15.62 µg/mL [7] of 5.35%. It also gave an inhibition at 15.62 µg/mL [9] of 0%, an inhibition at 31.25 µg/mL [10] of 24.3% and an inhibition at 250 µg/mL [11] of 58.5%. For the same compound, the inhibition at 3.9 µg/mL [12] was 0%, the inhibition at 7.81 µg/mL [15] was 0% and the inhibition at 125 µg/mL [16] was 48.1%. It also gave an inhibition at 62.5 µg/mL [20] of 19.5%, an inhibition at 250 µg/mL [21] of 56.8% and an inhibition at 125 µg/mL [23] of 36.9%. The inhibition at 62.5 µg/mL [24] was 41.6% and the inhibition at 3.9 µg/mL [25] was 0%.

For `COc1cc(C2=Nc3c(N)nc(N)nc3NC(c3sc(Cl)nc3Cl)C2)cc(OC)c1OC` (stereo not given), the inhibition at 31.25 µg/mL [1] was 7.09%, the inhibition at 7.81 µg/mL [3] was 2.99% and the inhibition at 15.62 µg/mL [7] was 5.52%. For the same compound, the inhibition at 15.62 µg/mL [9] was 0%, the inhibition at 31.25 µg/mL [10] was 9.84% and the inhibition at 250 µg/mL [11] was 77.5%. It also gave an inhibition at 3.9 µg/mL [12] of 0%, an inhibition at 7.81 µg/mL [15] of 0% and an inhibition at 125 µg/mL [16] of 10.5%. It also gave an inhibition at 62.5 µg/mL [20] of 9.28%, an inhibition at 250 µg/mL [21] of 15% and an inhibition at 125 µg/mL [23] of 27.2%. The inhibition at 62.5 µg/mL [24] was 7.26% and the inhibition at 3.9 µg/mL [25] was 1.65%.

`Cc1ccc(C2=Nc3c(N)nc(N)nc3NC(c3sc(Cl)nc3Cl)C2)cc1` (stereo not given) was tested, and the inhibition at 31.25 µg/mL [1] was 6.47%, the inhibition at 7.81 µg/mL [3] was 0.93% and the inhibition at 15.62 µg/mL [7] was 4.57%. For the same compound, the inhibition at 15.62 µg/mL [9] was 1.41%, the inhibition at 31.25 µg/mL [10] was 8.7% and the inhibition at 250 µg/mL [11] was 59.1%. It also gave an inhibition at 3.9 µg/mL [12] of 0%, an inhibition at 7.81 µg/mL [15] of 0% and an inhibition at 125 µg/mL [16] of 21.3%. For the same compound, the inhibition at 62.5 µg/mL [20] was 9.2%, the inhibition at 250 µg/mL [21] was 55.5% and the inhibition at 125 µg/mL [23] was 18.3%. For the same compound, the inhibition at 62.5 µg/mL [24] was 13.5% and the inhibition at 3.9 µg/mL [25] was 0%.

— ChEMBL document CHEMBL3407460, “Synthesis of novel thiazole-based 8,9-dihydro-7H-pyrimido[4,5-b][1,4]diazepines as potential antitumor and antifungal agents” (2015)
